Data from ChEMBL document CHEMBL2146366, “Discovery of microsomal triglyceride transfer protein (MTP) inhibitors with potential for decreased active metabolite load compared to dirlotapide” (Bioorg Med Chem Lett, 2011).
Calls of active or inactive are those of the source. The rule behind the calls is not given here.

Tests used:
Rattus norvegicus [1] = experiment: Antiobesity activity in high fat diet-induced obese Sprague-Dawley rat assessed as reduction of food intake at 10 mg/kg, po administered daily for 3 days relative to dirlotapide; assay type: functional; set-up: scale not given: the % may be the effect or the level left
Outline: (§1)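 Male Sprague–Dawley rats (~300 g, n = 5 per group) were acclimatized for seven days to a high-fat diet (45% kcal from fat). They received three consecutive daily oral gavage doses 1.5 h before the dark cycle. Vehicle was SEDDS:H2O 10:90, with SEDDS made of Miglyol 812 10%, triacetin 30%, polysorbate 80 20% and Capmul MCM 30%. Food intake was recorded during dosing, and liver TG was measured afterwards, both against vehicle.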

Rattus norvegicus [2] = experiment: Antiobesity activity in high fat diet-induced obese Sprague-Dawley rat assessed as reduction in body weight at 1 mg/kg, po administered daily for 3 days relative to dirlotapide; assay type: functional; set-up: scale not given: the % may be the effect or the level left
Rattus norvegicus [3] = experiment: Antiobesity activity in high fat diet-induced obese Sprague-Dawley rat assessed as reduction of food intake at 3 mg/kg, po administered daily for 3 days relative to dirlotapide; assay type: functional; set-up: scale not given: the % may be the effect or the level left; outline: as §1
Rattus norvegicus [4] = experiment: Antiobesity activity in high fat diet-induced obese Sprague-Dawley rat assessed as reduction in body weight at 30 mg/kg, po administered daily for 3 days relative to dirlotapide; assay type: functional; set-up: scale not given: the % may be the effect or the level left
Rattus norvegicus [5] = experiment: Antiobesity activity in high fat diet-induced obese Sprague-Dawley rat assessed as reduction of food intake at 100 mg/kg, po administered daily for 3 days relative to dirlotapide; assay type: functional; set-up: scale not given: the % may be the effect or the level left; outline: as §1
Rattus norvegicus [6] = experiment: Antiobesity activity in po dosed high fat diet-induced obese Sprague-Dawley rat assessed as reduction of body weight administered daily for 3 days; assay type: functional; conditions: 72 h, read-out: MED
Rattus norvegicus [7] = experiment: Antiobesity activity in high fat diet-induced obese Sprague-Dawley rat assessed as reduction in body weight at 10 mg/kg, po administered with 25% SDD formulation daily for 3 days relative to control; assay type: functional; set-up: scale not given: the % may be the effect or the level left
Rattus norvegicus [8] = experiment: Drug metabolism in rat assessed as formation of 2-(4'-tert-butylbiphenyl-2-ylcarboxamido)-N-(2-(methylamino)-2-oxo-1-phenylethyl)quinoline-6-carboxamide at 30 mg/kg, po administered as single dose; assay type: ADME, organism-based; set-up: dose 30 mg/kg, route oral; conditions: in vivo
Canis familiaris [9] = experiment: Drug metabolism in beagle dog assessed as formation of N-(2-((4-fluorobenzyl)(methyl)amino)-2-oxo-1-phenylethyl)-2-(4'-(1-hydroxy-2-methylpropan-2-yl)biphenyl-2-ylcarboxamido)quinoline-6-carboxamide at 2.5 mg/kg, po administered as single dose; assay type: ADME, organism-based, Canis lupus familiaris; set-up: dose 2.5 mg/kg, route oral; conditions: in vivo
Rattus norvegicus [10] = experiment: Toxicity in high fat diet-induced obese Sprague-Dawley rat assessed as change in serum ALT level at 30 mg/kg, po qd for 7 days relative to control; assay type: organism-based; set-up: dose 30 mg/kg, route oral; conditions: in vivo, 168 h
Outline: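 Seven-day study in high-fat-diet rats. Compound was given once daily by mouth as a spray-dried dispersion, with vehicle controls. Serum ALT was measured alongside food intake, body weight, liver TG and systemic exposure (AUC). ALT is expressed as % change versus vehicle, with significance set at P ≤ 0.05.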

[11] = AUC in high fat diet-induced obese Sprague-Dawley rat at 3 mg/kg, po qd for 7 days; assay type: ADME, organism-based; set-up: dose 3 mg/kg, route oral; conditions: plasma
Outline: (§2)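 Seven-day rat study: once-daily oral dosing at 3, 10 or 30 mg/kg, with 1, 3 and 100 mg/kg also used for one series. Compounds were given as spray-dried dispersions in hydroxypropylmethylcellulose acetate succinate. Food intake, body weight, liver TG and serum ALT were measured against vehicle. Systemic exposure was reported as AUC (ng h/mL). Significance versus vehicle was set at P ≤ 0.05.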

[12] = AUC in high fat diet-induced obese Sprague-Dawley rat at 10 mg/kg, po qd for 7 days; assay type: ADME, organism-based; set-up: dose 10 mg/kg, route oral; conditions: plasma; outline: as §2
[13] = AUC in high fat diet-induced obese Sprague-Dawley rat at 30 mg/kg, po qd for 7 days; assay type: ADME, organism-based; set-up: dose 30 mg/kg, route oral; conditions: plasma; outline: as §2
Rattus norvegicus [14] = experiment: Drug metabolism in rat assessed as formation of N-(2-((4-fluorobenzyl)(methyl)amino)-2-oxo-1-phenylethyl)-2-(4'-(1-hydroxy-2-methylpropan-2-yl)biphenyl-2-ylcarboxamido)quinoline-6-carboxamide at 30 mg/kg, po administered as single dose; assay type: ADME, organism-based; set-up: dose 30 mg/kg, route oral; conditions: in vivo
Rattus norvegicus [15] = experiment: Antiobesity activity in high fat diet-induced obese Sprague-Dawley rat assessed as reduction of body weight at 10 mg/kg, po qd for 7 days relative to control; assay type: functional; set-up: scale not given: the % may be the effect or the level left; outline: as §2
Rattus norvegicus [16] = experiment: Antiobesity activity in high fat diet-induced obese Sprague-Dawley rat assessed as reduction of food intake at 30 mg/kg, po qd for 7 days relative to control; assay type: functional; set-up: scale not given: the % may be the effect or the level left; outline: as §2
Rattus norvegicus [17] = experiment: Antiobesity activity in high fat diet-induced obese Sprague-Dawley rat assessed as reduction of food intake at 3 mg/kg, po qd for 7 days relative to control; assay type: functional; set-up: scale not given: the % may be the effect or the level left; outline: as §2
Rattus norvegicus [18] = experiment: Antiobesity activity in high fat diet-induced obese Sprague-Dawley rat assessed as reduction in body weight at 100 mg/kg, po administered daily for 3 days relative to control; assay type: functional; set-up: scale not given: the % may be the effect or the level left
Rattus norvegicus [19] = experiment: Antiobesity activity in high fat diet-induced obese Sprague-Dawley rat assessed as reduction of food intake at 100 mg/kg, po administered daily for 3 days relative to control; assay type: functional; set-up: scale not given: the % may be the effect or the level left; outline: as §1
Rattus norvegicus [20] = experiment: Antiobesity activity in high fat diet-induced obese Sprague-Dawley rat assessed as triglyceride accumulation in liver at 1 mg/kg, po administered daily for 3 days relative to control; assay type: functional, organism-based; set-up: dose 1 mg/kg; outline: as §1
Rattus norvegicus [21] = experiment: Antiobesity activity in high fat diet-induced obese Sprague-Dawley rat assessed as reduction of triglyceride accumulation in liver at 10 mg/kg, po administered daily for 3 days relative to control; assay type: functional; outline: as §1
[22] = Fraction unbound in human HepG2 cells by equilibrium dialysis; assay type: ADME, cell-based
Outline: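 Protein binding was measured by equilibrium dialysis under the conditions of the apoB secretion assay in human HepG2 cells, to give unbound fraction.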

Canis familiaris [23] = experiment: Drug metabolism in beagle dog assessed as formation of 2-(4'-tert-butylbiphenyl-2-ylcarboxamido)-N-(2-(methylamino)-2-oxo-1-phenylethyl)quinoline-6-carboxamide at 2.5 mg/kg, po administered as single dose; assay type: ADME, organism-based, Canis lupus familiaris; set-up: dose 2.5 mg/kg, route oral; conditions: in vivo

Drug metabolism (Rattus norvegicus [8]): Active
Drug metabolism (Canis familiaris [9]): Active
AUC at 168 h [11]: 12 ng·h/mL
AUC at 168 h [12]: 42 ng·h/mL
AUC at 168 h [13]: 65 ng·h/mL
Drug metabolism (Rattus norvegicus [14]): Active
fraction unbound [22]: 0.00063
Drug metabolism (Canis familiaris [23]): Active
SMILES: CN(Cc1ccc(F)cc1)C(=O)[C@@H](NC(=O)c1ccc2nc(NC(=O)c3ccccc3-c3ccc(C(C)(C)C)cc3)ccc2c1)c1ccccc1
Activity (Rattus norvegicus [1]): 46%
Activity (Rattus norvegicus [2]): 25%
Activity (Rattus norvegicus [3]): 6%
Activity (Rattus norvegicus [4]): 75%
Activity (Rattus norvegicus [5]): 35%
minimal effective dose (Rattus norvegicus [6]): 3 mg/kg
Activity (Rattus norvegicus [7]): 96%
Activity (Rattus norvegicus [10]): 237%
Activity (Rattus norvegicus [15]): 255%
Activity (Rattus norvegicus [16]): 48%
Activity (Rattus norvegicus [17]): 25%
Activity (Rattus norvegicus [18]): 107%
Activity (Rattus norvegicus [19]): 47%
Activity (Rattus norvegicus [20]): inactive
Activity (Rattus norvegicus [21]): inactive
